Source: PubChem BioAssay (several laboratories)
Neddyl block = inhibitors of cullin neddylation, primary screen, biochemical, TR-FRET, uHTS, NAE and Ubc12 | inhibition, % at 25 µM | 360,000 tested, 0.58% active; in the data active = inhibition above about 36%
Target sequence (P61081 whole entry, looked up): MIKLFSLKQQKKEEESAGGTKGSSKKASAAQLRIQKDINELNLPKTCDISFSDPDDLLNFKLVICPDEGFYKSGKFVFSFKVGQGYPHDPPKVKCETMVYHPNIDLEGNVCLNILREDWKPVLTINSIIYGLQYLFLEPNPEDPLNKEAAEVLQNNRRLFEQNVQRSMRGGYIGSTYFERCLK
Target sequence (Q13564 whole entry, looked up): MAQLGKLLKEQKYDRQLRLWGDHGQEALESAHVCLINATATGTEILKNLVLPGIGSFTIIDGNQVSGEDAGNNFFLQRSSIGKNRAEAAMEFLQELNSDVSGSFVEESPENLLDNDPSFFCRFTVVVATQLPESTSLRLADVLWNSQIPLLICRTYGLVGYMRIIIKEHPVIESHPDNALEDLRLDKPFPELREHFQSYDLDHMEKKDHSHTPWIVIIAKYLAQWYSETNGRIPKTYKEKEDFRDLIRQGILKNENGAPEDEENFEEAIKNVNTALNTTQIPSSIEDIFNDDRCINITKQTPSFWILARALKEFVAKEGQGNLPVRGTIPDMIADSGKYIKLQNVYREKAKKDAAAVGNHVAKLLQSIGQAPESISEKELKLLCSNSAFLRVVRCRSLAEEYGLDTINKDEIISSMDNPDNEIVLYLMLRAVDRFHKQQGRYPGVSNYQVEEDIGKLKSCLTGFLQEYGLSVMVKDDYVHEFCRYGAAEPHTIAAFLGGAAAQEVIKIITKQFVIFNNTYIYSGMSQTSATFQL
PfM18AAP inh-1 = PfM18AAP inhibitors, malaria aminopeptidase, primary screen, biochemical, QFRET, recombinant enzyme | inhibition, % at 7.35 µM | H-Glu-NHMec fluorogenic cleavage | M18 aspartyl aminopeptidase (Plasmodium falciparum 3D7) | 290,000 tested, 1.2% active;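 active = inhibition above the campaign mean inhibition over all tested compounds plus 3 SD, cut at about 28% in these data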;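 note: 0% = plate median of test compound wells and 100% = 2 mM ZnCl2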
HKDC1 inh = HKDC1 hexokinase inhibitors, primary screen, biochemical, fluorescence, uHTS | inhibition, % at 20 µM | AID 493160, 2011 | Q2TB90 | 340,000 tested, 0.16% active | recombinant HKDC1, G6PDH/diaphorase resazurin coupled fluorescence;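 active = inhibition above about 35% when tested at 20 µM, limit read from the data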;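 note: plate controls were DMSO wells with enzyme for no effect and DMSO wells lacking enzyme for full effect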
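Material: recombinant HKDC1 hexokinase; Amount: HKDC1 at 5 µg/mL; Medium: Tris pH 8.0 buffer with MgCl2, Tween-20, BSA, BME; Schedule: 90 min reaction incubation at room temperature, dark; Technique: coupled resazurin fluorescence, excitation 525 nm, emission 613 nm.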
PfG6PD inh = PfG6PD enzyme inhibitors, primary screen, biochemical, fluorescence intensity, uHTS. 350,000 tested, 0.78% active. PfGluPho enzyme, NADPH resazurin-diaphorase fluorescence. inhibition, % at 20 µM;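 active = inhibition reaching at least a set limit at 20 µM in the primary screen, cut at about 59% in these data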;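 note: 0% = DMSO wells with substrate and 100% = DMSO wells lacking glucose-6-phosphate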
PfM18AAP inh-2 = PfM18AAP inhibitors, malaria aminopeptidase, confirmation, biochemical, QFRET, recombinant enzyme, triplicate; inhibition, % at 7.35 µM; 2,400 tested, 28% active; H-Glu-NHMec fluorogenic cleavage; AID 2170, 2009; shares compounds with PfM18AAP inh-1;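 active = mean inhibition over replicate wells above the hit cutoff set for the earlier primary screen, cut at about 29% in these data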;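 note: 0% = median of test compound wells and 100% = 2 mM ZnCl2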
CTSL1 confirm = cathepsin L1 inhibitors, retest, confirmation, counter-screen for PFM18AAP inhibitor project, biochemical, QFRET, triplicate | 2,400 tested, under 10 active | purified cathepsin L1, Z-Leu-Arg-MCA fluorescence | inhibition, % at 5.96 µM | shares compounds with PfM18AAP inh-1;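 active = average inhibition across replicates above the hit cutoff set in the earlier primary screen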;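 note: 0% = median of test compound wells and 100% = Z-Phe-Ala-diazomethylketone 1 µM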
* = called active by the depositor; x = no result given. Sampled rows, rich in hits. Any-hit rate of the full collection: about 2.2%.

SMILES	Neddyl block	PfM18AAP inh-1	HKDC1 inh	PfG6PD inh	PfM18AAP inh-2	CTSL1 confirm
NC(N)=N/N=C/c1cccc([N+](=O)[O-])c1O	-50	43*	6	-13	-6	-1
O=C(CSc1ccc(-c2ccco2)nn1)Nc1ccccc1F	-22	-22	-1	15	x	x
C[C@@H]1O[C@@H](Oc2c(-c3cc(O)c(O)c(O)c3)oc3cc(O)cc(O)c3c2=O)[C@H](O)[C@H](O)[C@H]1O	-39	46*	1	28	11	-1
Cc1cccc(OCCOCCSc2ncccn2)c1	4	6	-1	7	x	x
CCS(=O)(=O)Nc1ccc(-c2nnc(SCC(=O)OC)o2)cc1	5	2	-5	-25	x	x
CCn1c(-c2cc(-c3ccccc3)sc2N)n[nH]c1=S	-1	41*	2	34	8	4
Cc1sc(NC(=O)C2CCCCC2C(=O)O)c(C(N)=O)c1C (stereo unspecified)	1	36*	-4	3	-56	-1
CCOC(=O)C1=C(C)NC(C)=C(C(=O)OC)C1c1cccc(Cl)c1Cl (stereo unspecified)	x	-6	1	-7	x	x
CCN1C(c2ccccc2)=C(c2ccccc2)S/C1=C\C=C1/SC(=S)N(C)C1=O	-20	-2	4	11	x	x
Cc1ccc(NC(=S)C2=C(O)c3sccc3N(C)S2(=O)=O)cc1	13	49*	0	-24	-32	5
COc1cc([N+](=O)[O-])ccc1-c1ccc(/C=N/NC(N)=O)o1	-36	44*	0	7	-37	1
NC(=O)N/N=C/c1coc2ccc(O)cc2c1=O	-15	66*	-9	4	57*	-3
CC1(C)Cc2ccccc2C(Nn2cnnc2)=N1	2	6	5	8	x	x
CCOC(=O)c1c(C)n(C)c2ccc(OC(=O)c3ccco3)cc12	2	1	0	-2	x	x
O=C(Nn1c(O)c(C=C2N=c3ccccc3=N2)sc1=S)c1cccc(Cl)c1	-10	54*	6	-8	-3	-2
N#Cc1c(C(F)(F)F)cc(-c2ccco2)nc1SCc1ccncc1	22	44*	6	-1	-43	7
O=C(CNC(=O)c1ccc(Br)o1)NCC(=O)OCc1ccccc1	5	x	-3	-13	x	x
Nc1ccn([C@@H]2O[C@H](CNCc3cccc4c3sc3ccccc34)[C@@H](O)[C@H]2O)c(=O)n1	-3	x	x	-14	x	x
O=C(Nn1cnnc1)c1cc(-c2cccc(Br)c2)nc2ccccc12	-6	61*	-1	12	57*	2
COC(=O)C1CCCN1S(=O)(=O)c1ccccc1NC(=O)c1cc(OC)c(OC)c(OC)c1 (stereo unspecified)	-2	0	-2	-4	x	x
Cc1ccc(/C=C/S(=O)(=O)NCC(=O)OCC(=O)NCc2ccccc2)cc1	2	2	20	3	x	x
CCNC(=S)NNC(=O)CSc1nc2ccccc2n1C	0	32*	4	-5	2	-1
COCCCNC(=S)NNC(=S)Nc1ccc(OC)cc1	7	49*	-4	11	-2	-4
O=C(COc1ccccc1)N[C@@H]1c2ccccc2CC[C@H]1OCc1ccccc1	0	x	3	10	x	x
C[C@H](CO)N1C[C@H](C)[C@@H](CN(C)S(C)(=O)=O)Oc2ccc(NS(=O)(=O)c3cn(C)cn3)cc2C1=O	1	x	-1	15	x	x
SMILES	Neddyl block	PfM18AAP inh-1	HKDC1 inh	PfG6PD inh	PfM18AAP inh-2	CTSL1 confirm
Cc1ccccc1/C=N/Nc1ccnc2cc(Cl)ccc12	31	4	-4	9	x	x
O=[N+]([O-])c1ccccc1-c1ccc(C(=S)N2CCN(c3ccccc3)CC2)o1	8	0	16	49	x	x
COC(=O)C1C(O)=C(C=NCC(C)N=CC2=C(O)C(C(=O)OC)C(C)(C)CC2=O)C(=O)CC1(C)C (stereo unspecified)	-1	47*	-7	8	21	-1
Cc1nc2ccccc2c(=O)n1/N=C/c1ccccc1O	14	-8	-9	8	x	x
CCn1c(=O)n(CC)c2cc(N3CCCC3)c(NC(=O)c3c(F)cccc3F)cc21	18	35*	1	39	-20	2
O=C(/C=C/c1ccc(O)c(O)c1)NC(=O)c1ccccc1O	-3	77*	9	-10	62*	-1
